Results reported in ChEMBL document CHEMBL1142209, “Inhibition of Plasmodium falciparum choline kinase by hexadecyltrimethylammonium bromide: a possible antimalarial mechanism” (Antimicrob Agents Chemother, 2007).

Tests used:
Plasmodium falciparum [1] = test: Inhibition of Plasmodium falciparum choline kinase at 50 uM in presence of 250 uM ATP
Plasmodium falciparum [2] = test: Inhibition of Plasmodium falciparum choline kinase at 50 uM in presence of 100 uM ATP
Plasmodium falciparum [3] = test: Inhibition of Plasmodium falciparum choline kinase at 150 uM in presence of 100 uM ATP
Plasmodium falciparum [4] = test: Inhibition of Plasmodium falciparum choline kinase at 150 uM in presence of 250 uM ATP
Plasmodium falciparum [5] = test: Inhibition of Plasmodium falciparum choline kinase at 100 uM
Summary of the method: (§1)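 Purified recombinant PfCK (5 μg; Ni-NTA affinity plus gel filtration) incubated at 37°C for 45 min in 100 mM Tris-Cl pH 8.8, 5 mM ATP, 6 mM MgCl2, 250 μM [methyl-14C]choline (5.6 mCi/mmol). Stopped with Dowex-50W slurry; [14C]phosphocholine in supernatant counted by scintillation. DMSO control = 100%. Three experiments in triplicate.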

Plasmodium falciparum [6] = test: Inhibition of phosphocholine biosynthesis in Plasmodium falciparum NF54 as intracellular free choline at 10 uM; format: functional, organism-based
Summary of the method: (§2)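 NF-54 culture (15% parasitemia, 5% hematocrit) treated 1 h at 37°C (90% N2, 5% CO2) and washed. Labelled 4 h with 40 μM [methyl-14C]choline (5.6 mCi/mmol). Cells lysed in 5% TCA with freeze-thaw; phosphatidylcholine counted in pellet. Ether-extracted supernatant split on Dowex-50W: phosphocholine unbound, free choline eluted with 1 N HCl. Compared with DMSO control.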

Plasmodium falciparum [7] = test: Inhibition of Plasmodium falciparum NF54 as [3H]hypoxanthine uptake at 10 uM; format: functional, organism-based
Summary of the method: (§3)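 Asynchronous P. falciparum NF-54 in human B+ erythrocytes (1% hematocrit, 0.5–0.7% parasitemia) exposed to compound (DMSO stock diluted in RPMI) for 48 h. Then washed and pulsed 48 h with [3H]hypoxanthine 0.7 μCi/well. Harvested on glass-fibre filters and counted by scintillation. % inhibition vs DMSO control; three experiments in triplicate.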

Plasmodium falciparum [8] = test: Inhibition of choline kinase in Plasmodium falciparum NF54 assessed as incorporation of [methlyl-14C]choline into phosphocholine at 10 uM; summary of the method: as §2
Plasmodium falciparum [9] = test: Inhibition of phosphatidylcholine biosynthesis in Plasmodium falciparum NF54 as [methlyl-14C]choline uptake; format: functional, organism-based; summary of the method: as §2
Plasmodium falciparum [10] = test: Inhibition of Plasmodium falciparum NF54 ring stage at 30 uM; format: functional, organism-based
Summary of the method: (§4)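 Sorbitol-synchronized NF-54 at 0.5% ring parasitemia, 1% hematocrit. Rings (0 h), trophozoites (24 h) or schizonts (36 h) exposed 8 h in CRPMI, then washed out. [3H]hypoxanthine (0.7 μCi/well) added at 24, 48 or 60 h respectively; harvest at 72 h and scintillation count. Read against stage-matched DMSO control; three experiments in triplicate.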

Plasmodium yoelii [11] = test: Antimalarial activity against intraperitoneal inoculated Plasmodium yoelii N67 in Swiss mice (Mus musculus) at 20 mg/kg intraperitoneal dose on day 4; format: functional, organism-based; design: dose 20 mg/kg; conditions: N-67
Summary of the method: (§5)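 P. yoelii N-67 in Swiss mice (22 ± 2 g, five per group), 1 × 10^5 parasitized RBC i.p. on day 0. Aqueous suspension given i.p. (0.20 ml) from 6 h post-inoculation, days 0–3. Day-4 parasitemia from Giemsa smears; % suppression = [(C − T)/C] × 100 on group means vs vehicle.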

Plasmodium yoelii [12] = test: Antimalarial activity at day 4 against intravenously inoculated Plasmodium yoelii N67 in Swiss mice (Mus musculus) at 20 mg/kg intraperitoneal dose; format: functional, organism-based; design: dose 20 mg/kg; conditions: N-67
Summary of the method: (§6)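 P. yoelii N-67 in Swiss mice (22 ± 2 g, five per group), 1 × 10^4 parasitized RBC i.v. on day 0. Aqueous suspension given i.p. (0.20 ml) from 6 h post-inoculation, days 0–3. Day-4 parasitemia from Giemsa smears; % suppression = [(C − T)/C] × 100 on group means vs vehicle.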

Plasmodium yoelii [13] = test: Antimalarial activity against intraperitoneal inoculated Plasmodium yoelii N67 in Swiss mice (Mus musculus) at 10 mg/kg intraperitoneal dose on day 4; format: functional, organism-based; design: dose 10 mg/kg; conditions: N-67; summary of the method: as §5
Plasmodium yoelii [14] = test: Antimalarial activity against intravenously inoculated Plasmodium yoelii N67 in Swiss mice (Mus musculus) at 5 mg/kg intraperitoneal dose on day 4; format: functional, organism-based; design: dose 5 mg/kg; conditions: N-67; summary of the method: as §6
Plasmodium yoelii [15] = test: Antimalarial activity against intravenously inoculated Plasmodium yoelii N67 in Swiss mice (Mus musculus) at 10 mg/kg intraperitoneal dose on day 4; format: functional, organism-based; design: dose 10 mg/kg; conditions: N-67; summary of the method: as §6
Plasmodium falciparum [16] = test: Inhibition of Plasmodium falciparum choline kinase; summary of the method: as §1
Plasmodium falciparum [17] = test: Inhibition of Plasmodium falciparum NF54 as [3H]hypoxanthine uptake at 20 uM; format: functional, organism-based; summary of the method: as §3
Plasmodium yoelii [18] = test: Antimalarial activity against intraperitoneal inoculated Plasmodium yoelii N67 in Swiss mice (Mus musculus) at 5 mg/kg intraperitoneal dose on day 4; format: functional, organism-based; design: dose 5 mg/kg; conditions: N-67; summary of the method: as §5
Plasmodium falciparum [19] = test: Inhibition of Plasmodium falciparum NF54 trophozoite at 10 uM; format: functional, organism-based; summary of the method: as §4
Plasmodium falciparum [20] = test: Growth inhibition of schizont Plasmodium falciparum NF54 at 10 uM; format: functional, organism-based; summary of the method: as §4

| Compound | inhibition (Plasmodium falciparum [1]) [%] | inhibition (Plasmodium falciparum [2]) [%] | inhibition (Plasmodium falciparum [3]) [%] | inhibition (Plasmodium falciparum [4]) [%] | inhibition (Plasmodium falciparum [5]) [%] | inhibition (Plasmodium falciparum [6]) [%] | inhibition (Plasmodium falciparum [7]) [%] | inhibition (Plasmodium falciparum [8]) [%] | Activity (Plasmodium falciparum [9]) | inhibition (Plasmodium falciparum [10]) [%] | Activity (Plasmodium yoelii [11]) [%] | Activity (Plasmodium yoelii [12]) [%] | Activity (Plasmodium yoelii [13]) [%] | Activity (Plasmodium yoelii [14]) [%] | Activity (Plasmodium yoelii [15]) [%] | Activity (Plasmodium falciparum [16]) | inhibition (Plasmodium falciparum [17]) [%] | Activity (Plasmodium yoelii [18]) [%] | inhibition (Plasmodium falciparum [19]) [%] | inhibition (Plasmodium falciparum [20]) [%] |
| --- | --- | --- | --- | --- | --- | --- | --- | --- | --- | --- | --- | --- | --- | --- | --- | --- | --- | --- | --- | --- |
| C[N+]1(C)CCOC(O)(c2ccc(-c3ccc(C4(O)C[N+](C)(C)CCO4)cc3)cc2)C1 (stereo unspecified) | 16 | 16 | 18 | 18 |  |  |  |  |  |  |  |  |  |  |  |  |  |  |  |  |
| hexadecyltrimethylammonium bromide |  | 60 |  |  | 60 | 42 | 62 | 57 | Dose-dependent effect | 33.3 | 77.2 | 83.7 | 52.4 | 48.7 | 64.2 | Dose-dependent effect | 81 | 36.8 | 62 | 51 |
